Screening data deposited in PubChem by several laboratories.
proKLK7 act: activates the human kallikrein-7 zymogen | P49862 | purified proKLK7, EDANS-DABCYL substrate fluorescence; 100% is mature enzyme control, 0% vehicle | activation, % at 7 µM | 370,000 compounds, 0.9% hits;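 active = activation above the mean of all tested compounds plus 3 SD, computed per campaign excluding outliers beyond control limits, cut at about 13% in these data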
CendR NRP1 mod: alters CendR peptide binding to human NRP-1; O14786; FAM-RPARPAR peptide binding to NRP-1, fluorescence polarization; inhibition, % at 25 µM; 360,000 compounds, 0.85% hits;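 active = inhibition or corrected inhibition above about 18%, plus a signal ratio from 0.5 to 1.5, limit read from the data, passing the limit was not always enough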
PLCg1 inh: inhibitors of human phospholipase C gamma1; P19174; purified PLC-gamma1, fluorogenic substrate, fluorescence; inhibition, % at 12.2 µM; 370,000 compounds, 0.84% hits; AID 720700; in the data active = inhibition above about 9.5%
Tn7 DDE FP: disrupts Tn7 cyclic peptide binding to fibrin D-Dimer-E complex; P02675; FP displacement of FITC-Tn7 peptide from fibrin DD(E); 0% = median of compound wells per plate; 370,000 compounds, 0.13% hits; inhibition, % at 8.3 µM;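 active = inhibition above the mean of compounds falling within the control limits plus 3 SD of them, cut at about 14% in these data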;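 note: 0% = plate median of compound wells and 100% = 10 µM Aha-Tn7 peptide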
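Also added: labelled Tn7 tracer, 0.1 µM; Assay system: human fibrin DD(E) protein; Amount: 2 µM fibrin DD(E); Schedule: 10 min compound pre-incubation, 3 h probe incubation at room temperature; Repeats: one replicate per compound; Read-out basis: percent inhibition; Measured by: fluorescence polarization of the labelled Tn7 tracer.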
DDE Tn6 FP inh: disrupts Tn6 cyclic peptide binding to fibrin D-Dimer-E complex; P02675; Fibrin DD(E) TRITC-Tn6 fluorescence polarization displacement; inhibition, % at 8.3 µM; 370,000 compounds, 0.21% hits; AID 720509;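 active = inhibition above a per-campaign cutoff: mean of compounds within control limits plus 3 SD, cut at about 15% in these data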;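 note: 0% = median of all compound wells on the plate and 100% = blocking peptide control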
PLC-beta3 inh: blocks human PLC-beta3 enzyme activity | inhibition, % at 12.2 µM | Q01970 | Purified PLC-beta3, fluorogenic substrate, fluorescence | 370,000 compounds, 0.18% hits; in the data active = inhibition above about 11%;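 note: 0% = median of compound wells on plate and 100% = full blocker control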
proKLK7 act conf: confirmation of human kallikrein-7 zymogen activators; shares compounds with proKLK7 act; purified proKLK7, EDANS-DABCYL substrate fluorescence; scaled: vehicle 0, mature enzyme 100; activation, % at 7 µM; 3,200 compounds, 68% hits; AID 686949;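 active = activation, as change over the incubation, above the mean of all tested compounds plus 3 SD, cut at about 13% in these data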
EDANS interfere: counter-screen for kallikrein-7 activators: EDANS-DABCYL optical interference; 3,200 compounds, 80% hits; AID 686952; EDANS-DABCYL substrate fluorescence interference, no enzyme, 4 h; solvent 0%, active enzyme control 100%; activation, % at 7 µM; shares compounds with proKLK7 act;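 active = activation above the all-compound mean plus 3 SD, ignoring values outside control-based bounds, cut at about 4.8% in these data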;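 note: value is the 4 h activation minus the activation read at time zero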
Starred values were filed as active, the others as inactive; i = inactive; . = no result given. The list is not random: actives were taken first. Their share in the collection is about 3%.

SMILES | proKLK7 act | CendR NRP1 mod | PLCg1 inh | Tn7 DDE FP | DDE Tn6 FP inh | PLC-beta3 inh | proKLK7 act conf | EDANS interfere
C=CCNC(=O)c1c(N)n(Cc2ccco2)c2nc3ccccc3nc12 | 5 | -59 | i | -5 | 6 | i | . | .
COc1cc2c(cc1OC)CC[N+](C)=C2 | 43* | -10 | i | -3 | 3 | i | 58* | 53*
CC(C(=O)c1ccc2ccccc2c1)N1CCCCC1 (centres undefined) | 32* | -4 | -157 | 8 | 7 | -178 | -2 | 1
Cc1cc(N2CCNC[C@@H]2C)ccc1N1CCN[C@@H](C)C1 | 0 | . | -1 | 6 | 9 | -1 | . | .
COCCCn1c(N)c(C(=O)OC(C)COC)c2nc3ccccc3nc21 (centres undefined) | 52* | 2 | i | 4 | 0 | i | 75* | 71*
COCCNC(=O)c1c(N)n(Cc2ccco2)c2nc3ccccc3nc12 | 27* | -37 | i | -7 | -7 | i | -17 | -65
O=C(c1ccc2c3c(cccc13)CC2)C1CCCN(CC2CC2)C1 (centres undefined) | 43* | -6 | -309 | 3 | 1 | -326 | -13 | -4
Fc1ccc(CNCCc2ccc3c(c2)OCO3)cc1 | 0 | -2 | 5 | -4 | 3 | 0 | . | .
CCC1(C)CN(S(=O)(=O)OCC(Cl)(Cl)Cl)C(=O)N1 (centres undefined) | 1 | 7 | 2 | 1 | 0 | 3 | . | .
CC(C)(C)NC(=S)N1Cc2ccccc2-n2nncc2C1 | -1 | 10 | 13* | -7 | -5 | 2 | . | .
COc1cc(C(=O)Nc2ccc(Br)cc2C(=O)c2ccccc2)cc(OC)c1OC | 26* | 9 | 0 | 1 | 0 | 2 | . | .
COCCNC(=S)N1Cc2ccccc2-n2nncc2C1 | 1 | -6 | -1 | 1 | -2 | 2 | . | .
COc1ccc(CC2c3cc(OC)c(OC)cc3CCN2C)cc1OC (centres undefined) | 12 | -7 | -63 | 0 | -5 | -83 | . | .
Cc1cc(N2CCNC[C@H]2C)ccc1N1CC[C@@H](O)C1 | 1 | . | -4 | 4 | 3 | -6 | . | .
C[C@@H]1CNCCN1c1ccc(N2CC[C@H](O)C2)c(C#N)c1 | 1 | . | -19 | 6 | 6 | -28 | . | .
CC1(C)CN(S(=O)(=O)OCC(Cl)(Cl)Cl)C(=O)N1 | -1 | -36 | 9.8* | -4 | 5 | 7 | . | .
O=[N+]([O-])c1cc2c(cc1CNCCc1ccc3c(c1)OCO3)OCO2 | 0 | 37* | -2 | 0 | -8 | -4 | . | .
CN(C)[C@@H]1C(=O)C(C(N)=O)=C(O)[C@@]2(O)C(=O)C3=C(O)c4c(O)ccc(Cl)c4[C@@](C)(O)C3C[C@@H]12 (some centres undefined) | 25* | 3 | -55 | -3 | -15 | -75 | 17* | 17*
O=C(NCCN1CCC2(CC1)C(=O)NCN2c1ccccc1)c1cccc(F)c1 | 0 | . | -1 | 0 | 2 | 4 | . | .
COc1ccc(-c2cc(=NCCCCCC(=O)O)c3cc(C)ccc3o2)cc1 | 105* | 10 | i | 4 | 3 | i | 64* | 72*
CC(C)NC(C)C(=O)c1ccc2ccccc2c1 (centres undefined) | 27* | -10 | -77 | -2 | 0 | -94 | 4 | 8.3*
CCOC(=O)c1c(N)n(CCN2CCCCC2)c2nc3ccccc3nc12 | 154* | -7 | i | 9 | -5 | i | 29* | 17*
CC(NC(C)(C)C)C(=O)c1cccc(Cl)c1 (centres undefined) | 0 | 0 | -1 | 4 | 5 | 1 | . | .
CCOC(=O)CC[C@@H]1CC[C@]2(CCCN(Cc3ccncc3)C2)O1 | 0 | . | -2 | -1 | -2 | -3 | . | .
